Activity calls are given as the source filed them. The rule behind the calls is not given here.
Tests used:
Format in all cases: cell-based
[1] = organism: Rattus norvegicus; test: Inhibition of HSP90 in rat 50B11 cells assessed as decrease in c-jun protein expression at 1 uM incubated for 24 hrs followed by 10% FBS exposure for 2 hrs by Western blot analysis
Method in brief: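 50B11 cells held in serum-free medium 24 h to arrest cycle and lower c-Jun, then given vehicle or 1.0 μM compound for 24 h; c-Jun induced by 10% FBS medium for 2 h. Lysates immunoblotted for c-Jun with actin control; densitometry gives fold change normalized to serum-free-then-serum control. Mean ±SEM, n >2.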

[2] = organism: Rattus norvegicus; test: Inhibition of HSP90 in rat 50B11 cells assessed as increase in Hsp70 protein expression at 0.03 to 3 uM after 24 hrs by immunoblot assay
Method in brief: (§1)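 Nontransfected 50B11 cells exposed 24 h to compound, with DMSO as negative control. Hsp70 detected by immunoblot; densitometry reports fold induction over DMSO. Mean ±SEM, n >2.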

[3] = organism: Rattus norvegicus; test: Inhibition of HSP90 in rat 50B11 cells transfected with human HSPA1A promoter assessed as induction of human Hsp70 expression at 10 to 1000 nM incubated for 16 hrs by luciferase reporter gene assay
[4] = organism: Rattus norvegicus; test: Inhibition of HSP90 in rat 50B11 cells assessed as increase in Hsp70 protein expression at 1 uM after 24 hrs by immunoblot assay; method in brief: as §1
[5] = organism: Rattus norvegicus; test: Inhibition of HSP90 in rat 50B11 cells assessed as improvement in mitochondrial bioenergetics by measuring suppression of H2O2-induced reduction in oxygen consumption rate at 1 uM after 24 hrs by XF96 extracellular flux analyzer based method
Method in brief: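 50B11 cells seeded in high-glucose DMEM with 10% FBS; after 12 h switched to high-glucose DMEM with 1% FBS plus 1.0 μM compound or DMSO for 24 h, then stressed with 0.5 mM H2O2 for 2 h. Intact-cell OCR and ECAR read on XF96 extracellular flux analyzer; maximal respiratory capacity from FCCP response; significance versus H2O2 alone, p<0.05.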

Compound	inhibition [2]	inhibition [3]	also measured
COc1ccccc1COC1CCC(Oc2cc(O)c(CCNC(C)=O)c(-c3cccc(F)c3)c2)CC1 (configuration not stated)	Active	–	inhibition [1]: Active
CC(=O)NCCc1ccc(OC2CCC(OCc3ccc(Cl)cc3Br)CC2)cc1-c1cccc(F)c1 (configuration not stated)	–	Active	–
COc1cc(C)ccc1COC1CCC(Oc2ccc(CCNC(C)=O)c(-c3cccc(F)c3)c2)CC1 (configuration not stated)	–	Active	–
CC(=O)NCCc1ccc(OC2C=CC(OCc3ccc(Cl)cc3)CC2)cc1-c1cccc(F)c1 (configuration not stated)	–	Active	inhibition [4]: Active
CC(=O)NCCc1c(O)cc(OC2CCC(OCc3ccccc3C)CC2)cc1-c1cccc(F)c1 (configuration not stated)	Active	–	–
CC(=O)NCCc1ccc(OC2CCC(OCc3ccccc3Br)CC2)cc1-c1cccc(F)c1 (configuration not stated)	–	Active	inhibition [4]: Active
CC(=O)NCCc1ccc(O)cc1-c1cccc(F)c1	–	inactive	–
COc1cc(OC2CCC(OCc3ccccc3C)CC2)cc(-c2cccc(F)c2)c1CCNC(C)=O (configuration not stated)	Active	–	–
CC(=O)NCCc1cc(C)c(OC2CCC(OCc3ccc(Br)cc3)CC2)cc1-c1cccc(F)c1 (configuration not stated)	inactive	–	–
CC(=O)NCCc1ccc(OC2CCC(OCc3ccc(Cl)cc3)CC2)cc1-c1cccc(F)c1 (configuration not stated)	–	Active	inhibition [4]: inactive
CC(=O)NCCc1ccc(OC2CCC(OCc3ccccc3)CC2)cc1-c1cccc(F)c1 (configuration not stated)	–	Active	inhibition [5]: Active
CC(=O)NCCc1ccc(OC2CCC(OCc3ccc(C)cc3)CC2)cc1-c1cccc(F)c1 (configuration not stated)	–	Active	–
COc1cc(Cl)ccc1COC1CCC(Oc2ccc(CCNC(C)=O)c(-c3cccc(F)c3)c2)CC1 (configuration not stated)	–	Active	inhibition [4]: inactive
CC(=O)NCCc1ccc(OC2CCC(OCc3ccc(Cl)cc3)CC2)c(O)c1-c1cccc(F)c1 (configuration not stated)	Active	–	–
CC(=O)NCCc1cc(C)c(OC2CCC(OCc3ccccc3)CC2)cc1-c1cccc(F)c1 (configuration not stated)	inactive	–	–
COc1ccccc1COC1CCC(Oc2ccc(CCNC(C)=O)c(-c3cccc(F)c3)c2)CC1 (configuration not stated)	–	–	inhibition [4]: Active
COc1ccccc1COC1CCC(Oc2cc(-c3cccc(F)c3)c(CCNC(C)=O)cc2C)CC1 (configuration not stated)	inactive	–	–
CC(=O)NCCc1cc(C)c(OC2CCC(OCc3ccccc3C)CC2)cc1-c1cccc(F)c1 (configuration not stated)	inactive	–	–
CC(=O)NCCc1ccc(OC2CCC(OCc3cccc(Cl)c3)CC2)cc1-c1cccc(F)c1 (configuration not stated)	–	Active	–
CC(=O)NCCc1ccc(OC2CCC(OCc3ccccc3Cl)CC2)cc1-c1cccc(F)c1 (configuration not stated)	–	Active	inhibition [4]: Active
CC(=O)Nc1cc2ccc(O)c(C)c2oc1=O	–	inactive	–
CC(=O)Nc1cc2ccc(OCc3ccc(Cl)cc3)c(C)c2oc1=O	–	inactive	–
CC(=O)NCCc1ccc(OC2CCC(OCc3ccccc3C)CC2)c(O)c1-c1cccc(F)c1 (configuration not stated)	Active	–	–
CO[C@@H]1[C@@H](O)[C@@H](O)[C@H](Oc2cc(O)c(CCNC(C)=O)c(-c3cccc(F)c3)c2)OC1(C)C	–	–	inhibition [1]: Active
CC(=O)NCCc1ccc(OC2CCC(OCc3ccc(F)cc3)CC2)cc1-c1cccc(F)c1 (configuration not stated)	–	Active	–
CC(=O)NCCc1c(O)cc(OC2CCC(OCc3ccccc3)CC2)cc1-c1cccc(F)c1 (configuration not stated)	Active	–	inhibition [1]: Active

Compound	inhibition [2]	inhibition [3]	also measured
CC(=O)NCCc1ccc(OC2CCC(OCc3ccc(Br)cc3)CC2)c(O)c1-c1cccc(F)c1 (configuration not stated)	Active	–	inhibition [1]: Active
CC(=O)NCCc1ccc(OC2CCC(OCc3ccccc3)CC2)c(O)c1-c1cccc(F)c1 (configuration not stated)	Active	–	–
CC(=O)NCCc1ccc(OC2CCC(OCc3ccc4ccccc4c3)CC2)cc1-c1cccc(F)c1 (configuration not stated)	–	Active	–
CC(=O)NCCc1c(O)cc(OC2CCC(OCc3ccc(Br)cc3)CC2)cc1-c1cccc(F)c1 (configuration not stated)	Active	–	–
CC(=O)NCCc1ccc(OC2CCC(OCc3ccc(Br)cc3)CC2)cc1-c1cccc(F)c1 (configuration not stated)	–	Active	–
COc1cc(O[C@@H]2OC(C)(C)[C@H](OC)[C@@H](O)[C@H]2O)cc(-c2cccc(F)c2)c1CCNC(C)=O	–	–	inhibition [1]: Active
CC(=O)NCCc1ccc(OC2CCC(OCc3ccc(C(C)(C)C)cc3)CC2)cc1-c1cccc(F)c1 (configuration not stated)	–	Active	–
COc1cc(OC2CCC(OCc3ccc(Cl)cc3)CC2)cc(-c2cccc(F)c2)c1CCNC(C)=O (configuration not stated)	Active	–	inhibition [5]: Active; inhibition [1]: Active
CO[C@@H]1[C@@H](O)[C@@H](O)[C@H](Oc2ccc(CCNC(C)=O)c(-c3cccc(F)c3)c2)OC1(C)C	Active	–	inhibition [5]: Active
COc1ccccc1COC1CCC(Oc2ccc(CCNC(C)=O)c(-c3cccc(F)c3)c2O)CC1 (configuration not stated)	Active	–	–
COc1cc(OC2CCC(OCc3ccc(Br)cc3)CC2)cc(-c2cccc(F)c2)c1CCNC(C)=O (configuration not stated)	Active	–	inhibition [1]: Active
CC(=O)NCCc1c(O)cc(OC2CCC(OCc3ccc(Cl)cc3)CC2)cc1-c1cccc(F)c1 (configuration not stated)	Active	–	–
CC(=O)NCCc1ccc(OC2CCC(OCc3ccc(Cl)cc3)[C@@H](O)[C@H]2O)cc1-c1cccc(F)c1 (some centres not stated)	–	Active	inhibition [4]: Active
CC(=O)Nc1cc2ccc(OCc3ccccc3Br)c(C)c2oc1=O	–	inactive	–
CC(=O)NCCc1ccc(OC2CCC(OCc3ccccc3C)CC2)cc1-c1cccc(F)c1 (configuration not stated)	–	Active	–
COc1cc(OC2CCC(OCc3ccccc3)CC2)cc(-c2cccc(F)c2)c1CCNC(C)=O (configuration not stated)	Active	–	–
CC(=O)NCCc1ccc(OC2CCC(OCc3ccc(C(F)(F)F)cc3)CC2)cc1-c1cccc(F)c1 (configuration not stated)	–	Active	inhibition [4]: inactive
COc1cccc(COC2CCC(Oc3ccc(CCNC(C)=O)c(-c4cccc(F)c4)c3)CC2)c1 (configuration not stated)	–	Active	–
CC(=O)NCCc1ccc(OC2CCC(OCc3c(Cl)cccc3Cl)CC2)cc1-c1cccc(F)c1 (configuration not stated)	–	Active	inhibition [4]: inactive
CC(=O)Nc1cc2ccc(OCc3ccccc3)c(C)c2oc1=O	–	inactive	–
COc1ccccc1COC1CCC(Oc2cc(OC)c(CCNC(C)=O)c(-c3cccc(F)c3)c2)CC1 (configuration not stated)	Active	–	–
COc1ccc(COC2CCC(Oc3ccc(CCNC(C)=O)c(-c4cccc(F)c4)c3)CC2)cc1 (configuration not stated)	–	Active	–
CO[C@@H]1[C@@H](O)[C@@H](O)[C@H](Oc2cc(-c3cccc(F)c3)c(CCNC(C)=O)cc2C)OC1(C)C	Active	–	–
CC(=O)NCCc1ccc(OC2CCC(OCc3ccccc3F)CC2)cc1-c1cccc(F)c1 (configuration not stated)	–	Active	–
COc1ccccc1COc1ccc2cc(NC(C)=O)c(=O)oc2c1C	–	inactive	–

Reference: ChEMBL document CHEMBL4251564, “Development of noviomimetics that modulate molecular chaperones and manifest neuroprotective effects” (Eur J Med Chem, 2018)
